Laboratory results reported in ChEMBL document CHEMBL1671644, “Inhibition of human immunodeficiency virus type 1 infection by the candidate microbicide dapivirine, a nonnucleoside reverse transcriptase inhibitor” (Antimicrob Agents Chemother, 2009).
Active and inactive are the calls of the source. No cut-off for these calls is given here.

Legend:
[1] = tested on: Human immunodeficiency virus 1; experiment: Antiviral activity against HIV-1 subtype CRF02_AG V022825 infected in human MT4 cells assessed as inhibition of viral replication relative to HIV-1 3B; assay type: functional
Outline: (§1)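 MT-4 cells (3 x 10^4/well) infected with site-directed mutants or recombinant clinical isolates (200 TCID50/well) with drug, cultured 3 to 5 days. Viability read by MTT colorimetric antivirogram assay. IC50 by nonlinear regression; fold change = IC50 for the test isolate / IC50 for wild-type HIV-1 IIIB tested in parallel (mean or median).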

[2] = tested on: Human immunodeficiency virus 1; experiment: Antiviral activity against HIV-1 Bal infected in human cervical tissue explants assessed as inhibition of dissemination of virus via migratory cells after 2 hrs in presence of 12.5% cervical mucus; assay type: functional, organism-based
Outline: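 Cervical explants were exposed to HIV-1BaL plus drug for 2 h in cervical mucus simulant or whole semen (final 12.5%), then washed. Migratory cells were cocultured with PM-1 indicator cells and infection read as p24 in coculture supernatant.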

[3] = tested on: Human immunodeficiency virus 1; experiment: Antiviral activity against HIV-1 subtype D V022818 infected in human MT4 cells assessed as inhibition of viral replication relative to HIV-1 3B; assay type: functional; outline: as §1
[4] = tested on: Human immunodeficiency virus 1; experiment: Antiviral activity against HIV-1 Bal infected in 1 hr compound pretreated human ectocervical explant tissue assessed as inhibition of viral replication by RT-PCR; assay type: functional, organism-based
Outline: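 Ectocervical explants were pretreated with drug for 1 h, then exposed to HIV-1BaL (two 50% tissue infectious doses, about 10^4 TCID50 on PM-1) for 2 h at 37°C with drug present. Explants were washed and cultured overnight, then cultured separately for 10 days. Tissue was proteinase K-digested and proviral LTR DNA measured by multiplex qPCR against β-actin (10 copies/10^5 cells sensitivity). Two donors, triplicate.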

[5] = tested on: Human immunodeficiency virus 1; experiment: Antiviral activity against HIV-1 subtype CRF05_DF V022823 infected in human MT4 cells assessed as inhibition of viral replication relative to HIV-1 3B; assay type: functional; outline: as §1
[6] = tested on: Human immunodeficiency virus 1; experiment: Antiviral activity against HIV-1 SF162 infected in hu-SCID mouse assessed as protection from viral infection at 225 uM; assay type: functional; conditions: Human immunodeficiency virus 1, SF162 ISOLATE
[7] = tested on: Human immunodeficiency virus 1; experiment: Antiviral activity against HIV-1 subtype B V022811 infected in human MT4 cells assessed as inhibition of viral replication relative to HIV-1 3B; assay type: functional
Outline: (§2)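 Recombinant clinical HIV-1 isolates (200 TCID50/well) were tested in MT-4 cells (3 x 10^4/well) over 3–5 days, with an MTT viability read-out. IC50 was fitted by nonlinear regression. Fold change is the isolate IC50 divided by the HIV-1IIIB IC50, tested in parallel.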

[8] = tested on: Human immunodeficiency virus 1; experiment: Antiviral activity against HIV-1 subtype C V022816 infected in human MT4 cells assessed as inhibition of viral replication relative to HIV-1 3B; assay type: functional; outline: as §2
[9] = tested on: Human immunodeficiency virus 1; experiment: Antiviral activity against HIV-1 subtype B V022813 infected in human MT4 cells assessed as inhibition of viral replication relative to HIV-1 3B; assay type: functional; outline: as §1
[10] = tested on: Human immunodeficiency virus 1; experiment: Antiviral activity against HIV-1 subtype CRF05_DF V022833 harboring NNRTI V179I mutant infected in human MT4 cells assessed as inhibition of viral replication relative to HIV-1 3B; assay type: functional; outline: as §1
[11] = Selectivity index, ratio of CC50 for human MT-4 cells to IC50 for HIV-1 3B; assay type: functional, MT4
[12] = tested on: Human immunodeficiency virus 1; experiment: Antiviral activity against HIV-1 Bal infected in 24 hrs 100 to 1000 nM compound pretreated human ectocervical explant tissue assessed as prolonged inhibition of viral infection post compound removal measured after 2 days post compound removal; assay type: functional
Outline: (§3)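 Ectocervical explants were exposed to drug (0.01–10 µM) for 2 or 24 h at 37°C and washed. They received HIV-1BaL (2 h) on day 0, 2, 4 or 6 after drug removal, with no drug present. Read-outs at 10 days post-exposure: explant p24 ELISA, tissue proviral DNA by qPCR, and p24 in migratory cell–PM-1 cocultures. Three donors (2 h) or two donors (24 h), triplicate.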

[13] = tested on: Human immunodeficiency virus 1; experiment: Antiviral activity against HIV-1 Bal infected in 2 hrs 1000 nM compound pretreated human ectocervical explant tissue assessed as prolonged inhibition of viral infection post compound removal measured after 2 days post compound removal; assay type: functional; outline: as §3
[14] = tested on: Human immunodeficiency virus 1; experiment: Antiviral activity against HIV-1 Bal infected in human PM1 cells assessed as inhibition of transmission of virus to premissive T cells; assay type: functional, organism-based; conditions: Human immunodeficiency virus 1, Bal
Outline: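 Explants were pretreated with drug for 1 h, then exposed to HIV-1BaL for 2 h with drug present and washed. Cells that migrated out overnight were washed and cocultured with PM-1 cells (4 x 10^4/well) for about 10 days. Transfer was read as p24 by ELISA in coculture supernatant (detection limit 300 pg/ml). Two donors, triplicate.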

[15] = tested on: Human immunodeficiency virus 1; experiment: Antiviral activity against HIV-1 Bal infected in 2 hrs 10000 nM compound pretreated human ectocervical explant tissue assessed as prolonged inhibition of viral infection post compound removal measured after 4 days post compound removal; assay type: functional; outline: as §3
[16] = tested on: Human immunodeficiency virus 1; experiment: Antiviral activity against HIV-1 subtype D V022819 infected in human MT4 cells assessed as inhibition of viral replication relative to HIV-1 3B; assay type: functional; outline: as §1
[17] = tested on: Human immunodeficiency virus 1; experiment: Antiviral activity against HIV-1 subtype H V022827 harboring NNRTI V179I mutant infected in human MT4 cells assessed as inhibition of viral replication relative to HIV-1 3B; assay type: functional; outline: as §1
[18] = tested on: Human immunodeficiency virus 1; experiment: Antiviral activity against HIV-1 subtype B V022814 infected in human MT4 cells assessed as inhibition of viral replication relative to HIV-1 3B; assay type: functional; outline: as §1
[19] = tested on: Human immunodeficiency virus 1; experiment: Antiviral activity against HIV-1 subtype CRF01_AE V022821 infected in human MT4 cells assessed as inhibition of viral replication relative to HIV-1 3B; assay type: functional; outline: as §2
[20] = tested on: Human immunodeficiency virus 1; experiment: Antiviral activity against HIV-1 Bal infected in human TZM-bl cells after 24 hrs by luciferase reporter gene assay in presence of 12.5% cervical mucus; assay type: functional, organism-based; conditions: Human immunodeficiency virus 1, Bal
Outline: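 TZM-bl cells (5 x 10^4/well), cultured overnight, pretreated first with cervical mucus simulant (12.5% final) and then drug (1 h), then infected with HIV-1 BaL (200 TCID50/ml). After 24 h, cells lysed and luciferase read. IC50 versus drug-free control by nonlinear regression; effect of mucus tested by ANOVA with Bonferroni and t tests.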

[21] = Toxicity against human cervical tissue explants at 1 mM after 24 hrs by MTT assay; conditions: 1000 µM
Outline: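 Uninfected ectocervical explants were exposed to drug for 2 or 24 h. Viability was measured by MTT reduction per milligram of tissue relative to unexposed explants, either immediately or after overnight culture. Three or four donors, triplicate.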

[22] = tested on: Human immunodeficiency virus 1; experiment: Antiviral activity against HIV-1 subtype O V029524 harboring NNRTI A98G, V179E and Y181C mutant infected in human MT4 cells assessed as inhibition of viral replication relative to HIV-1 3B; assay type: functional; outline: as §1
[23] = tested on: Human immunodeficiency virus 1; experiment: Antiviral activity against HIV-1 SM012 harboring NNTRI 108I mutant infected in human MT4 cells assessed as inhibition of viral replication relative to HIV-1 3B; assay type: functional; outline: as §1
[24] = tested on: Human immunodeficiency virus 1; experiment: Antiviral activity against HIV-1 subtype B V022807 infected in human MT4 cells assessed as inhibition of viral replication relative to HIV-1 3B; assay type: functional; outline: as §2

Cc1cc(C)c(Nc2ccnc(Nc3ccc(C#N)cc3)n2)c(C)c1 [DAPIVIRINE]
Ratio IC50 [1]: 0.8 | inhibition [2]: Active | Ratio IC50 [3]: 1.4 | Activity [4]: Dose-dependent effect | IC50 ([4]; Human immunodeficiency virus 1, Bal): 0.2 nM | Ratio IC50 [5]: 0.7 | inhibition in vivo at 225 µM [6]: 85.7% | Ratio IC50 [7]: 3.1 | Ratio IC50 [8]: 1.8 | Ratio IC50 [9]: 0.7 | Ratio IC50 [10]: 1 | Selectivity Index [11]: 2389 | inhibition (INH) [12]: 90% | inhibition (INH) [13]: 90% | IC50 [14]: 0.1 nM | inhibition (INH) [15]: 90% | Ratio IC50 [16]: 1.5 | Ratio IC50 [17]: 0.9 | Ratio IC50 [18]: 0.8 | Ratio IC50 [19]: 1.7 | IC50 [20]: 8.32 nM | IC90 [20]: 41.6 nM | Activity [21]: Non-toxic | Ratio IC50 [22]: 150 | Ratio IC50 [23]: 1 | Ratio IC50 [24]: 1.1
